Assay results reported in ChEMBL document CHEMBL4715796, “Discovery of Chromane Containing Hepatitis C Virus (HCV) NS5A Inhibitors with Improved Potency against Resistance-Associated Variants” (J Med Chem, 2016).
Changes are numbered by the printed parent chain.

Key:
[1] = Selectivity ratio of EC90 for inhibition of NS5A in Hepatitis C virus subtype 3a infected in human HuH7 cells assessed as reduction in viral to EC90 for inhibition of NS5A in Hepatitis C virus subtype 1a; type: cell-based
[2] = Cmax in male Wistar Han rats at 10 mg/kg, po administered post overnight fasting measured upto 24 hrs by LC-MS/MS analysis; type: ADME, organism-based; design: route oral, dose 10 mg/kg, time <=24; conditions: rat, in vivo
In short: (§1)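 Overnight-fasted male Wistar Han rats or Beagle dogs, two animals per group, 24 h study. IV in 60% PEG200 (rat 2 mg/kg, dog 1 mg/kg). PO in 10% Tween (rat 10 mg/kg, dog 5 mg/kg). Blood sampled up to 24 h, plasma separated by centrifugation, and drug measured by LC/MS. MRT reported for the IV route.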

[3] = Drug concentration in male Wistar Han rat at 10 mg/kg, po measured after 24 hrs by LC/MS analysis; type: ADME, organism-based; conditions: in vivo, read-out: Drug uptake; in short: as §1
[4] = Selectivity ratio of EC90 for inhibition of NS5A in Hepatitis C virus subtype 4a infected in human HuH7 cells assessed as reduction in viral to EC90 for inhibition of NS5A in Hepatitis C virus subtype 1a; type: cell-based
In short: (§2)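 Fold shift calculated against the GT1a EC90, using EC90 values from the luciferase replicon assay in Huh7-derived cells.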

[5] = Selectivity ratio of EC90 for inhibition of NS5A Y93H mutant in Hepatitis C virus subtype 1a infected in human HuH7 cells assessed as reduction in viral to EC90 for inhibition of NS5A in Hepatitis C virus subtype 1a; type: cell-based
In short: (§3)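 Fold shift is calculated against the GT1a EC90. The variant EC90 comes from a transient replicon assay: the NS5A variant is introduced into a GT1a-H77 or GT1b-Con1 replicon and electroporated into Huh7-derived cells. The read-out is reduced luciferase signal. EC90s are means of at least two experiments.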

[6] = tested on: Hepatitis C virus subtype 1a; experiment: Inhibition of NS5A Q30D mutant in Hepatitis C virus subtype 1a
In short: (§4)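 NS5A resistance variants engineered into GT1a-H77 or GT1b-Con1 replicons. Each variant replicon is transfected transiently by electroporation into a Huh7-derived cell line. Percent inhibition is taken from the drop in luciferase signal at each compound concentration, and EC90 is calculated from these. Values are means of at least two experiments.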

[7] = Clearance in male Wistar Han rats at 2 mg/kg, iv administered post overnight fasting measured upto 24 hrs by LC-MS/MS analysis; type: ADME, organism-based; conditions: rat, in vivo; in short: as §1
[8] = Half-life in male Wistar Han rats at 2 mg/kg, iv administered post overnight fasting measured upto 24 hrs by LC-MS/MS analysis; type: ADME, organism-based; conditions: rat, in vivo; in short: as §1
[9] = tested on: Hepatitis C virus subtype 1a; experiment: Selectivity ratio of EC90 for inhibition of NS5A Q30D mutant in Hepatitis C virus subtype 1a to EC90 for Selectivity ratio of EC90 for inhibition of NS5A in Hepatitis C virus subtype 1a; in short: as §3
Huh-7 [10] = experiment: Inhibition of NS5A in Hepatitis C virus subtype 1a infected in human HuH7 cells assessed as reduction in viral replication by luciferase reporter gene assay; type: cell-based
In short: (§5)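 Transient replicon assay with GT1a-H77, GT1b-Con1 or chimeric replicons, electroporated into a Huh7-derived cell line. Percent inhibition of replication, read as a drop in luciferase signal, was calculated at each concentration to give EC90. Values are means of at least two experiments.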

[11] = Selectivity ratio of EC90 for inhibition of NS5A in Hepatitis C virus subtype 1b infected in human HuH7 cells assessed as reduction in viral to EC90 for inhibition of NS5A in Hepatitis C virus subtype 1a; type: cell-based; in short: as §2
[12] = tested on: Nonstructural protein 5A (Hepatitis C virus), Q5L478 [UNDEFINED MUTATION]; experiment: Inhibition of NS5A L31V mutant in Hepatitis C virus subtype 1a infected in human HuH7 cells assessed as reduction in viral replication by luciferase reporter gene assay; type: cell-based; conditions: Huh-7; in short: as §4
[13] = tested on: Hepatitis C virus subtype 1a; experiment: Selectivity ratio of EC90 for inhibition of NS5A Q30R mutant in Hepatitis C virus subtype 1a to EC90 for Selectivity ratio of EC90 for inhibition of NS5A in Hepatitis C virus subtype 1a; in short: as §3
[14] = tested on: Nonstructural protein 5A (Hepatitis C virus), Q5L478 [UNDEFINED MUTATION]; experiment: Inhibition of NS5A L31V mutant in Hepatitis C virus subtype 1b; in short: as §4
[15] = Selectivity ratio of EC90 for inhibition of NS5A Y93H mutant in Hepatitis C virus subtype 1b to EC90 for Selectivity ratio of EC90 for inhibition of NS5A in Hepatitis C virus subtype 1a; in short: as §3
Huh-7 [16] = experiment: Inhibition of NS5A in Hepatitis C virus subtype 4a infected in human HuH7 cells assessed as reduction in viral replication by luciferase reporter gene assay; type: cell-based; in short: as §5
Huh-7 [17] = experiment: Inhibition of NS5A in Hepatitis C virus subtype 1b infected in human HuH7 cells assessed as reduction in viral replication by luciferase reporter gene assay; type: cell-based; in short: as §5
[18] = tested on: T1, Nonstructural protein 5A (Hepatitis C virus), Q5L478 [Y93N]; experiment: Inhibition of NS5A Y93N mutant in Hepatitis C virus subtype 1a; in short: as §4
T1 sequence (whole entry): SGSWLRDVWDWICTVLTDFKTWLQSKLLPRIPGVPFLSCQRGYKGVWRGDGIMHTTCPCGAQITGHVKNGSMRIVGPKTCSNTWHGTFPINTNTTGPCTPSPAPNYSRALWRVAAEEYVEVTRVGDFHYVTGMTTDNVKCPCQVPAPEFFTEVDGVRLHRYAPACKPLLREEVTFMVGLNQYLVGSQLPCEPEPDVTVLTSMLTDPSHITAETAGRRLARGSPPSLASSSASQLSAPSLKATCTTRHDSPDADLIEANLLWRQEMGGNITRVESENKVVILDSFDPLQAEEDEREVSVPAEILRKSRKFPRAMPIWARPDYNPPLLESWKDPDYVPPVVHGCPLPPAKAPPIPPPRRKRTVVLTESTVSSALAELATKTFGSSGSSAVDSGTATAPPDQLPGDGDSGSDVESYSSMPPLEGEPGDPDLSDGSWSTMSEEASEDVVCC

[19] = Selectivity ratio of EC90 for inhibition of NS5A L31V mutant in Hepatitis C virus subtype 1b to EC90 for Selectivity ratio of EC90 for inhibition of NS5A in Hepatitis C virus subtype 1a; in short: as §3
[20] = Oral bioavailability in male Wistar Han rat at 10 mg/kg post overnight fasting measured upto 24 hrs by LC-MS/MS analysis; type: ADME, organism-based; conditions: in vivo; in short: as §1
[21] = Selectivity ratio of EC90 for inhibition of NS5A L31V mutant in Hepatitis C virus subtype 1a infected in human HuH7 cells assessed as reduction in viral to EC90 for inhibition of NS5A in Hepatitis C virus subtype 1a; type: cell-based; in short: as §3
[22] = tested on: T2, Nonstructural protein 5A (Hepatitis C virus), Q5L478 [Y93H]; experiment: Inhibition of NS5A Y93H mutant in Hepatitis C virus subtype 1a infected in human HuH7 cells assessed as reduction in viral replication by luciferase reporter gene assay; type: cell-based; conditions: Huh-7; in short: as §4
T2 sequence (whole entry): T1 sequence (whole entry) with N93H

Huh-7 [23] = experiment: Inhibition of NS5A in Hepatitis C virus subtype 3a infected in human HuH7 cells assessed as reduction in viral replication by luciferase reporter gene assay; type: cell-based; in short: as §5
Huh-7 [24] = experiment: Inhibition of NS5A in Hepatitis C virus subtype 2b infected in human HuH7 cells assessed as reduction in viral replication by luciferase reporter gene assay; type: cell-based; in short: as §5
[25] = AUC in male Wistar Han rats at 10 mg/kg, po administered post overnight fasting measured upto 24 hrs by LC-MS/MS analysis; type: ADME, organism-based; design: route oral, dose 10 mg/kg, time <=24; conditions: rat, in vivo; in short: as §1
[26] = tested on: Hepatitis C virus subtype 1a; experiment: Selectivity ratio of EC90 for inhibition of NS5A Y93N mutant in Hepatitis C virus subtype 1a to EC90 for Selectivity ratio of EC90 for inhibition of NS5A in Hepatitis C virus subtype 1a; in short: as §3
[27] = tested on: Nonstructural protein 5A (Hepatitis C virus), Q5L478 [UNDEFINED MUTATION]; experiment: Inhibition of NS5A Q30R mutant in Hepatitis C virus subtype 1a; in short: as §4
[28] = Selectivity ratio of EC90 for inhibition of NS5A in Hepatitis C virus subtype 2b infected in human HuH7 cells assessed as reduction in viral to EC90 for inhibition of NS5A in Hepatitis C virus subtype 1a; type: cell-based
[29] = tested on: T2, Nonstructural protein 5A (Hepatitis C virus), Q5L478 [Y93H]; experiment: Inhibition of NS5A Y93H mutant in Hepatitis C virus subtype 1b; in short: as §4

Row | Compound | Selectivity ratio [1] | Cmax [2] | concentration at 24 h [3] | Selectivity ratio [4] | Selectivity ratio [5] | clearance [7] | half-life [8] | EC90 (Huh-7 [10]) | Selectivity ratio [11] | EC90 [12] | EC90 (Huh-7 [16]) | EC90 (Huh-7 [17]) | bioavailability [20] | Selectivity ratio [21] | EC90 [22] | EC90 (Huh-7 [23]) | EC90 (Huh-7 [24]) | AUC at 24 h [25] | Selectivity ratio [28] | other results
1 | COC(=O)N[C@H](C(=O)N1CCC[C@H]1c1ncc(-c2cc(F)c3c(c2)OC(c2ccc4c(c2)OCCC42CC2)n2c-3cc3cc(-c4cnc([C@@H]5CCCN5C(=O)[C@@H](NC(=O)OC)C(C)C)[nH]4)ccc32)[nH]1)C(C)C.O=C(O)C(F)(F)F.O=C(O)C(F)(F)F (some centres undefined) | 2 | 29 nM | 1 nM | 1 | 20 | 15 mL/min/kg | 8.5 h | 3 pM | 1 | 6 pM | 6 pM | 4 pM | 2% | 1 | 100 pM | 10 pM | 200 pM | 0.24 µM·h | 40 | EC90 [6]: 1200 pM; Selectivity ratio [9]: 400; Selectivity ratio [13]: 10; EC90 [14]: 5 pM; Selectivity ratio [15]: 7; EC90 [18]: 900 pM; Selectivity ratio [19]: 2; Selectivity ratio [26]: 300; EC90 [27]: 30 pM; EC90 [29]: 20 pM
2 | COC(=O)N[C@H](C(=O)N1CCC[C@H]1c1ncc(-c2cc(F)c3c(c2)OC(c2ccc4c(c2)OCC[C@H]4C)n2c-3cc3cc(-c4cnc([C@@H]5CCCN5C(=O)[C@@H](NC(=O)OC)C(C)C)[nH]4)ccc32)[nH]1)C(C)C (some centres undefined) | 2 |  |  | 1 | 50 |  |  | 4 pM | 1 | 7 pM | 3 pM | 2 pM |  | 2 | 200 pM | 6 pM | 200 pM |  | 50 | 
3 | COC(=O)N[C@H](C(=O)N1CCC[C@H]1c1ncc(-c2cc(F)c3c(c2)OC(c2ccc4c(c2)OC(C)(C)C4)n2c-3cc3cc(-c4cnc([C@@H]5CCCN5C(=O)[C@@H](NC(=O)OC)C(C)C)[nH]4)ccc32)[nH]1)C(C)C.O=C(O)C(F)(F)F.O=C(O)C(F)(F)F (some centres undefined) | 2 | 58 nM | 9 nM | 1 | 67 | 7 mL/min/kg | 8.4 h | 3 pM | 1 | 20 pM | 3 pM | 4 pM | 3% | 7 | 200 pM | 5 pM | 500 pM | 0.71 µM·h | 167 | 
4 | COC(=O)N[C@H](C(=O)N1CCC[C@H]1c1ncc(-c2cc(F)c3c(c2)OC(c2ccc4c(c2)OCC[C@@H]4C)n2c-3cc3cc(-c4cnc([C@@H]5CCCN5C(=O)[C@@H](NC(=O)OC)C(C)C)[nH]4)ccc32)[nH]1)C(C)C (some centres undefined) | 3 |  |  | 1 | 50 |  |  | 4 pM | 1 | 10 pM | 3 pM | 2 pM |  | 3 | 200 pM | 10 pM | 200 pM |  | 50 | 
